# Reference: paper PMC4827872 (Chemical research in toxicology, 2015)
# Where two headings read alike, the source gives them in different places. Where a SMILES comes first, the peptide text is derived from it. The star is where a group is joined. Cbz = O=C(OCc1ccccc1)*
# B1: DIO2 (Homo sapiens) (protein)
# chain: MGILSVDLLITLQILPVFFSNCLFLALYDSVILLKHVVLLLSRSKSTRGEWRRMLTSEGLRCVWKSFLLDAYKQVKLGEDAPNSSVVHVSSTEGGDNSGNGTQEKIAEGATCHLLDFASPERPLVVNFGSATUPPFTSQLPAFRKLVEEFSSVADFLLVYIDEAHPSDGWAIPGDSSLSFEVKKHQNQEDRCAAAQQLLERFSLPPQCRVVADRMDNNANIAYGVAFERVCIVQRQKIAYLGGKGPFSYNLQEVRHWLEKNFSKRUKKTRLAG
# Columns and labels:
# [1] = biological target: T1, DIO2 (Homo sapiens, UniProt Q92813); experiment: In vitro DIO2 kinetics and inhibition in microsomal preparations of H4 cells; format: biochemical; settings: for concentrations at which DIO2 activity was inhibited / Vmax of DIO2 with inhibitor added: H4 microsomes; for concentrations at which DIO2 activity was inhibited: 2 nM T4
# T1 sequence (Q92813 1-273): B1 chain
# [2] = system: DIO2 mRNA; experiment: DIO2 mRNA expression; format: cell-based, human; settings: 6 h; for DIO2 mRNA expression level vs control: 3 doses
# [3] = system: cultured cells; experiment: Cell viability; format: cell-based; settings: for decrease in viability: 5 µM, 24 h exposure; for significant effects on viability: any doses less than 7.5 µM, 24 h
# [4] = human serum, cited from earlier work
# [5] = system: cultured cells; experiment: Cell membrane damage; format: cell-based; settings: 24 h; for membrane damage vs control: doses less than 50 µM; for significant effects on membrane damage: any doses less than 7.5 µM
# Outline: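 Cells in 96-well plates, switched to serum-free A-DMEM with 30 nM selenium 24 h beforehand, then exposed 24 h to test compound added from 1,000× DMSO stocks (final DMSO 0.1%). Membrane damage was read as glucose-6-phosphate dehydrogenase activity released into the medium. Values were normalized to well DNA content and to DMSO vehicle controls.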
# [6] = biological target: T1, DIO2; experiment: DIO2 activity in H4 glioma cells exposed to PBDEs/OH-BDEs; format: cell-based; settings: for Significant DIO2 Effects in H4 Cells (%Ctrl): at the lowest dose that significantly decreased DIO2 activity; for decrease in DIO2 activity with MG132 coexposure: plus 10 µM MG132
# [7] = biological target: T1, DIO2; experiment: DIO2 activity in primary human astrocyte cells exposed to test compounds; format: cell-based
# Outline: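 Primary human astrocytes were grown on gelatin-coated dishes, moved to serum-free A-DMEM (30 nM selenium) 24 h before use, and induced with 10 µM forskolin. Exposure was 6 h (0.1% DMSO), with 100 nM rT3 as positive control. Microsomes (100,000×g, 60 min) were incubated 75 min at 37°C with DTT/EDTA/glycerol buffer. Net T3 was measured by LC/MS/MS (fmol min−1 mg protein−1) and expressed as % vehicle control; n=8 from 2 experiments.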
# [8] = Biotransformation assay in cultured cells; format: in vitro ADME, human; settings: cells exposed for up to 48 h; 1 µM
# [9] = substrate: NC(Cc1cc(I)c(Oc2cc(I)c(O)c(I)c2)c(I)c1)C(=O)O; experiment: In vitro DIO2 kinetics and inhibition in microsomal preparations of H4 cells; format: biochemical, human; settings: other: H4 microsomal fraction; T4 as substrate; no inhibitor; 37.0 °C
# [10] = calculated assuming serum lipid 6.36 mg mL−1, ref 53
# [11] = geometric mean or median, ref 53
# [12] = H4 cells, 5,000 nM, 6 h exposure
# [13] = H4 glioma cells, doses of approximately 1–5 µM (abstract)
# [14] = Homo sapiens, read-out: DIO2 mRNA expression ratio relative to the control value of 1.0
# [15] = H4 cells, 500 nM, 6 h, relative to MG132 control
# [16] = calculated assuming serum lipid 6.36 mg mL−1, ref 36
# [17] = calculated assuming serum lipid 6.36 mg mL−1, ref 5
# [18] = calculated assuming serum lipid 6.36 mg mL−1, ref 43
# [19] = calculated assuming serum lipid 6.36 mg mL−1, ref 52
# [20] = geometric mean or median, ref 5
# [21] = geometric mean or median, ref 43
# [22] = geometric mean or median, ref 52
molecule,measurement,setting,value
Oc1c(Br)ccc(Oc2ccc(Br)cc2Br)c1Br [3-OH-BDE-47],concentrations at which DIO2 activity was inhibited,[1],> 1 µM
same,Ki,"[1]; read-out: Ki for DIO2, calculated from IC50, measured T4 concentration and Km",1.6 µM
same,DIO2 mRNA expression level vs control,[2]; H4 cells,not significantly different from control
same,decrease in viability,[3],31.7 ± 7.8%
same,Average Serum Concentration,[4]; [10],0.020 nM
same,Average Serum Concentration,[4]; [11],1.6 ng/g lipid
same,membrane damage vs control,[5],not significantly different from control
same,lowest dose that significantly decreased DIO2 activity,[6]; H4 cells,"~1,000 nM"
same,decrease in DIO2 activity,"[6]; H4 cells, 1,000 nM, 1 h exposure",71.1 ± 13.7%
same,decrease in DIO2 activity,"[6]; H4 cells, 1,000 nM, 6 h exposure",52.1 ± 8.5%
same,decrease in DIO2 activity,"[6]; H4 cells, 1,000 nM, 12 h exposure",not significantly different from control
same,decrease in DIO2 activity,[6]; [12],68.2 ± 13.9%
same,decrease in DIO2 activity,[6]; [13],45–80%
same,Significant DIO2 Effects in H4 Cells (%Ctrl),[6],71.1%
Oc1cc(Oc2cc(Br)c(Br)cc2Br)c(Br)cc1Br [5’-OH-BDE-99],IC50,[1],16.6 ± 1.1 µM
same,Ki,[1],7.11 µM
same,concentrations at which DIO2 activity was inhibited,[1],> 1 µM
same,Vmax of DIO2 with inhibitor added,[1]; 15 µM 5’-OH-BDE-99 added,47.2 ± 8.0 fmol min^−1 mg protein^−1
same,mrna remaining at 5 µM,[2]; [14],64 ± 12%
same,significant effects on viability,[3],not detected
same,Average Serum Concentration,[4]; [11],22 ng/g lipid
same,significant effects on membrane damage,[5],not detected
same,inhibition at 1 µM,"[6]; 6 h, read-out: decrease in DIO2 activity, H4 cells, 1,000 nM, 6 h exposure",57.4 ± 1.2%
same,inhibition at 5 µM,"[6]; 6 h, read-out: decrease in DIO2 activity, H4 cells, 5,000 nM, 6 h exposure",63.6 ± 2%
same,inhibition at 1 µM,"[6]; 12 h, read-out: decrease in DIO2 activity, H4 cells, 1,000 nM, 12 h exposure",55.7 ± 5.4%
same,lowest dose that significantly decreased DIO2 activity,[6]; H4 cells,"~1,000 nM"
same,decrease in DIO2 activity with MG132 coexposure,[6]; [15],37.0 ± 2.6%
same,decrease in DIO2 activity,[6]; [13],45–80%
same,Significant DIO2 Effects in H4 Cells (%Ctrl),[6],57.4%
Oc1cc(Br)cc(Br)c1Oc1ccc(Br)cc1Br [6-OH-BDE-47],DIO2 mRNA expression ratio relative to the control value of 1.0,"[2]; H4 cells, 5,000 nM, normalized to RPL13A",0.59 ± 0.08
same,decrease in viability,[3],32.0 ± 8.2%
same,Average Serum Concentration,[4]; [16],0.0022 nM
same,Maximum Serum Concentration,[4]; [16],0.137 nM
same,Average Serum Concentration,[4]; [10],0.13 nM
same,Average Serum Concentration,"[4]; geometric mean or median, ref 36",0.17 ng/g lipid
same,Average Serum Concentration,[4]; [11],9.9 ng/g lipid
same,Average Serum Concentration,"[4]; geometric mean or median, ref 54",0.0131 nM
same,Maximum Serum Concentration,[4]; ref 36,10.8 ng/g lipid
same,Maximum Serum Concentration,[4]; ref 54,0.336 nM
same,membrane damage vs control,[5],not significantly different from control
same,lowest dose that significantly decreased DIO2 activity,[6]; H4 cells,"5,000 nM"
same,decrease in DIO2 activity,[6]; [12],57.1 ± 11.4%
same,decrease in DIO2 activity,[6]; [13],45–80%
same,Significant DIO2 Effects in H4 Cells (%Ctrl),[6],57.1%
Brc1ccc(Oc2ccc(Br)cc2Br)c(Br)c1 [BDE-47],DIO2 mRNA expression level vs control,[2]; H4 cells,not significantly different from control
same,significant effects on viability,[3],not detected
same,Average Serum Concentration,[4]; [17],0.305 nM
same,Maximum Serum Concentration,[4]; [17],4.58 nM
same,Average Serum Concentration,[4]; [18],1.01 nM
same,Maximum Serum Concentration,[4]; [18],1.94 nM
same,Average Serum Concentration,[4]; [19],1.02 nM
same,Maximum Serum Concentration,[4]; [19],60.7 nM
same,Average Serum Concentration,[4]; [20],23.3 ng/g lipid
same,Average Serum Concentration,[4]; [21],77 ng/g lipid
same,Average Serum Concentration,[4]; [22],77.8 ng/g lipid
same,Maximum Serum Concentration,[4]; ref 5,350 ng/g lipid
same,Maximum Serum Concentration,[4]; ref 43,148 ng/g lipid
same,Maximum Serum Concentration,[4]; ref 52,"4,640 ng/g lipid"
same,significant effects on membrane damage,[5],not detected
same,effect on DIO2 activity,"[6]; H4 cells, any of the exposure concentrations, 6 h exposure",did not significantly alter
same,Significant DIO2 Effects in H4 Cells (%Ctrl),[6],None
Brc1ccc(Oc2cc(Br)c(Br)cc2Br)c(Br)c1 [BDE-99],Ki,[1],33.3 µM
same,concentrations at which DIO2 activity was inhibited,[1],> 1 µM
same,Vmax of DIO2 with inhibitor added,[1]; 20 µM BDE-99 added,50.6 ± 5.6 fmol min^−1 mg protein^−1
same,inhibition at 90 µM,[1]; read-out: maximum inhibition of DIO2,45%
same,mrna remaining at 0.5 µM,[2]; [14],63 ± 6%
same,mrna remaining at 2.5 µM,[2]; [14],59 ± 10%
same,significant effects on viability,[3],not detected
same,inhibition at 0.5 µM,"[7]; 6 h, read-out: decrease in DIO2 activity",51.8 ± 8.6%
same,decrease in DIO2 activity,"[7]; primary astrocyte cells, doses of 500 nM or greater (abstract)",50%
same,Average Serum Concentration,[4]; [20],6.39 ng/g lipid
same,Average Serum Concentration,[4]; [21],3.0 ng/g lipid
same,Average Serum Concentration,[4]; [22],26.1 ng/g lipid
same,Maximum Serum Concentration,[4]; ref 5,225 ng/g lipid
same,Maximum Serum Concentration,[4]; ref 43,33 ng/g lipid
same,Maximum Serum Concentration,[4]; ref 52,"1,200 ng/g lipid"
same,metabolites formed in cells or cell culture media,[8],Neither OH-BDEs nor debrominated PBDE metabolites were detected
same,significant effects on membrane damage,[5],not detected
same,inhibition at 0.5 µM,"[6]; 6 h, read-out: decrease in DIO2 activity, H4 cells, 500 nM, 6 h exposure",82.9 ± 6.7%
same,inhibition at 2.5 µM,"[6]; 6 h, read-out: decrease in DIO2 activity, H4 cells, 2,500 nM, 6 h exposure",80.8 ± 4.7%
same,inhibition at 0.5 µM,"[6]; 12 h, read-out: decrease in DIO2 activity, H4 cells, 500 nM, 12 h exposure",64.6 ± 2.8%
same,decrease in DIO2 activity with MG132 coexposure,[6]; [15],45.5 ± 3.8%
same,decrease in DIO2 activity,"[6]; H4 cells, doses of 500 nM or greater (abstract)",up to 80%
same,Significant DIO2 Effects in H4 Cells (%Ctrl),[6],82.9%
same,decrease in DIO2 activity,"[6]; both cell types (primary astrocytes and H4 glioma), exposure for a few hours",approximately 50%
"CC(C)C[C@@H](C=O)NC(=O)[C@H](CC(C)C)NC(=O)[C@H](CC(C)C)NC(=O)OCc1ccccc1 [MG132, reference compound] (Cbz-Leu-Leu-Leu-aldehyde)",increase in basal DIO2 activity,"[6]; H4 cells, 10 µM",73.5 ± 17.9%
"N[C@@H](Cc1ccc(Oc2cc(I)c(O)c(I)c2)c(I)c1)C(=O)O [rT3, 3,3’,5’ Triiodothyronine, reference compound]",decrease in DIO2 activity,"[7]; primary human astrocytes, 100 nM, 6 h, positive control",49.4 ± 4.1%
same,decrease in DIO2 activity,"[6]; H4 cells, 100 nM, 6 h, no inhibitor coexposure (Figure 8)",55.9% ± 3.6
same,decrease in DIO2 activity with MG132 coexposure,"[6]; H4 cells, 100 nM, 6 h",25.8 ± 2.3%
B1,Km,[9],3.49 ± 0.94 nM
same,Vmax,[9],47.5 ± 2.9 fmol min^−1 mg protein^−1
